# Screening data: PubChem, Broad Institute
# RAD52 anneal inh: RAD52 (human) annealing inhibition | 360,000 compounds, 0.46% hits | P43351 | recombinant RAD52 DNA annealing, FRET fluorescence | AID 651710 | inhibition, % at 18.7 µM;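 active = every replicate showing at least 50% inhibition; inconclusive = mean inhibition at least 50% but not in every replicate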
# AF4-AF9 inh: inhibitors of human MLL-AF4/AF9 interaction. AlphaScreen, biotin-AF4 peptide binding to FLAG-AF9. 350,000 compounds, 0.47% hits. inhibition, % at 10 µM;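 active = every replicate reaching a set inhibition limit, whatever the replicate mean, cut at about 25% in these data; inconclusive = mean inhibition reaches that limit but some replicates miss it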;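 note: 0% = plate neutral control median and 100% = total signal loss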
# Target sequence (P42568 whole entry, looked up): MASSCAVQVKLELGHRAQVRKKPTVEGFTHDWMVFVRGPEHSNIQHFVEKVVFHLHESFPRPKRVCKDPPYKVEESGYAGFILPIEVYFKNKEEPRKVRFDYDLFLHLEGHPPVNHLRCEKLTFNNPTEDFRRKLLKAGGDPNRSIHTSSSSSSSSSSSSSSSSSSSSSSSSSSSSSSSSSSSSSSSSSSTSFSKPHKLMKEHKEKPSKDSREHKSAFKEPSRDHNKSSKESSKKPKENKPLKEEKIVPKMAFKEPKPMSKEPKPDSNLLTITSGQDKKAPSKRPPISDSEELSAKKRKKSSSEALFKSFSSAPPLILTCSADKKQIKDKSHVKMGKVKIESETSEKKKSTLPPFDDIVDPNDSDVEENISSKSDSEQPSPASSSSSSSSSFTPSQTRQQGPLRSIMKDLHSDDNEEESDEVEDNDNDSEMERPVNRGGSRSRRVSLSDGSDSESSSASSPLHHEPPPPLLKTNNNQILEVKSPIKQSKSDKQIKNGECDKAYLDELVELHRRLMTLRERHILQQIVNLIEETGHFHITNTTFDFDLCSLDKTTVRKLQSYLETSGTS
# N-glyco inh: blocks N-linked glycosylation in D54 reporter cells. D54 ERlucT glycosylation luciferase reporter, 24 h; percent of 100 nM tunicamycin response. reporter increase, % at 12.5 µM. 360,000 compounds, 0.23% hits;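 active = mean luciferase reporter signal, scaled so untreated is 0 and the glycosylation-blocking control 100, at or above a set limit in every replicate; inconclusive = mean reaches the limit but not every replicate does; inactive = mean below the limit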;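 note: luciferase carries N-glycosylation sites so blocking glycosylation raises the light; 0% = median of neutral control wells and 100% = median of 100 nM tunicamycin wells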
# RAD54 inh: inhibitors of human RAD54 branch migration; inhibition, % at 10.4 µM; Q92698; AID 602329; RAD54 Holliday junction branch migration, FAM/BHQ fluorescence; 360,000 compounds, 0.14% hits;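 active = mean normalized replicate activity at least 40 and at least half of replicates scoring 40 or more; inconclusive = only one of the two criteria met; inactive = mean below 40 and under half of replicates reaching 40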;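 note: 0% = median of neutral control wells and 100% = median of positive control wells; inhibitors cause a drop in the FAM fluorescence signal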
# FN deposition inh: fibronectin deposition inhibition; 350,000 compounds, 0.086% hits; AID 743247; AH1F fibroblasts, Alexa488-fibronectin deposition fluorescence, overnight; inhibition, % at 12.6 µM;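 active = mean inhibition across replicates of 30% or more, regardless of how many single replicates reach that level; inconclusive = mean under 30% yet at least half of replicates reach 30%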;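 note: positive control wells lacked labelled fibronectin entirely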
#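 test system = AH1F fibroblasts assembling fluorescent fibronectin matrix | quantity = 10000 AH1F cells per well | buffer or medium = DMEM plus 2% serum, read in PBS | doses = single dose, pinned | incubation = 1 h cell attachment, overnight exposure to compound and label | detection = fluorescence at 485 nm excitation, 525 nm emission | read-out basis = inhibition from reduced deposited-fibronectin fluorescence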
# The depositor's hits bear a star; ? = inconclusive; . = no result given. Sampled rows, rich in hits. Any-hit rate of the full collection: about 0.92%.
SMILES,RAD52 anneal inh,AF4-AF9 inh,N-glyco inh,RAD54 inh,FN deposition inh
C[C@H](CO)N1C[C@H](C)[C@H](CN(C)Cc2ccc(-c3ccccc3)cc2)Oc2ccc(N(C)C)cc2CC1=O,-8.1,29.5*,.,-9.1,2.0
COc1ccc(-c2ccc3c(c2)[C@H]2[C@H](CCN2C(=O)NC2CCCC2)[C@H](CO)N3C)cc1,1.0,26.4*,.,.,-4.3
C[C@H](CO)N1C[C@H](C)[C@H](CN(C)Cc2ccccc2)Oc2ccc(N(C)C)cc2CC1=O,-3.3,1.9,.,11.8,.
Cc1ccccc1-c1ccc(C2[C@@H]3CN(C(=O)C4CCOCC4)C[C@H]2N3)cc1 (some centres undefined),0.1,-6.4,.,.,-8.1
C[C@H]1CCCCO[C@H](CN(C)C(=O)Nc2cccc3ccccc23)[C@@H](C)CN([C@@H](C)CO)C(=O)c2cc(NS(=O)(=O)c3ccc(Cl)cc3)ccc2O1,-21.0,-5.5,.,-3.7,1.9
O=C1C=C(c2cccs2)C[C@H](c2ccccc2)[C@H]1n1nnc([N+](=O)[O-])n1,.,.,25.5*,.,-23.3
C[C@@H]1CN([C@@H](C)CO)C(=O)Cc2cc(NC(=O)CCN3CCOCC3)ccc2O[C@H]1CN(C)Cc1ccncc1,5.4,-18.8,.,3.9,.
C[C@@H]1CN([C@H](C)CO)C(=O)Cc2cc(NS(=O)(=O)c3ccc(Cl)cc3)ccc2O[C@@H]1CN(C)C(=O)NC1CCCCC1,12.7,-0.7,.,-11.2,-1.3
C[C@H](CO)N1C[C@H](C)[C@H](CN(C)C(=O)Nc2ccccc2F)Oc2ncc(C#CCN(C)C)cc2C1=O,0.8,-1.2,.,.,.
COc1ccc(S(=O)(=O)N(C)C[C@H]2Oc3ccc(NC(=O)CCC(F)(F)F)cc3CC(=O)N([C@@H](C)CO)C[C@@H]2C)cc1,23.1,-3.1,.,-4.9,.
CN(C)CCCNC(=O)C[C@H]1C[C@H](C(=O)N2CCCCC2)[C@@]2(CCc3ccccc3)c3[nH]c4cc(-c5ccco5)ccc4c3CCN2C1=O,75.1*,52.9*,-7.3,-8.7,20.3
CC(=O)c1ccc(OCC(O)CN2CCN(CCN3C(=O)c4cccc5cccc(c45)C3=O)CC2)cc1 (centres undefined),.,.,56.1*,.,-0.3
C[C@H]1CN([C@@H](C)CO)C(=O)Cc2cc(NC(=O)Cn3cnnn3)ccc2O[C@@H]1CN(C)S(=O)(=O)c1ccc(F)cc1,-8.3,0.8,.,8.0,.
CNC[C@@H]1Oc2cc(C#Cc3ccc(OC)cc3)ccc2S(=O)(=O)N([C@H](C)CO)C[C@H]1C,47.1,10.5,.,-4.6,3.3
O=C(C1CCCC1)N1CC[C@@H]2[C@@H](CO)Nc3ccc(-c4cccc(F)c4)cc3[C@@H]21,-8.4,25.1*,.,.,-13.1
O=C(Nc1cc(F)ccc1F)N1CC(=O)N2[C@H](CO)[C@@H](c3ccc(-c4ccccc4)cc3)[C@@H]2C1,-5.2,-3.6,.,.,.
O=C1C(Cl)=C(N2CCOCC2)C(=O)N1c1ccc(Br)cc1,-65.1,0.8,1.5,0.7,-6.5
Cc1ccc2c(c1)C(=O)N1[C@H]3c4cc(Cl)ccc4OC[C@@H]3[C@H](c3ccccc3)[C@]1(C)C(=O)N2,-21.3,6.6,?,-9.2,-12.0
O=C(Nc1ccc(N2CCCCCC2)cc1)c1ccccc1Cl,-6.4,22.1,7.4,2.6,6.5
CCN(CC)c1ccc(/C=N/N2CCN(Cc3ccccc3Cl)CC2)cc1,0.3,26.1*,-1.8,10.9,6.3
Cn1nc(-c2ccc(N3CCOCC3)c(NS(=O)(=O)c3ccc(Cl)cc3)c2)c2ccccc2c1=O,.,.,6.8,1.1,.
O=C(c1cccc(F)c1)N1CC[C@@H]2[C@@H](CO)Nc3ccc(-c4ccccc4)cc3[C@@H]21,-14.9,31.4*,.,.,-10.9
CO[C@@H]1CN(C)C(=O)c2ccc(NC(C)=O)cc2OC[C@@H](C)N(Cc2cccnc2)C[C@H]1C,10.2,-9.9,.,.,.
COc1ccc(C#Cc2ccc([C@H]3[C@H]4CN(Cc5ccccc5F)CCCCN4[C@H]3CO)cc2)cc1,-46.5,7.1,.,-4.7,.
CCS(=O)(=O)N1CC2(CN(Cc3cccc(Cl)c3)[C@@H](CO)c3c2c2ccc(OC)cc2n3C)C1,6.2,0.8,.,.,-4.9
SMILES,RAD52 anneal inh,AF4-AF9 inh,N-glyco inh,RAD54 inh,FN deposition inh
CCOC(=O)[C@H]1[C@H]2COc3ccc(OC)cc3[C@@H]2N2C(=O)c3cc(OC)c(OC)cc3NC(=O)[C@@]12C,1.4,2.9,30.8*,14.8,4.4
CCN(CC)c1ccc(/C=N/N2CCN(Cc3ccccc3)CC2)cc1,-2.4,36.7*,-0.7,.,4.8
COc1cccc2c(=O)n(CC(=O)Nc3ccccc3)ccc12,-11.9,48.1*,2.5,8.6,-8.9
CC1CCCN(Cc2c(O)ccc3c4c(c(=O)oc23)CCCC4)C1 (centres undefined),4.2,4.4,-3.1,17.3,31.1*
C[C@H](CO)N1C[C@H](C)[C@@H](CN(C)CC2CCCCC2)Oc2c(NC(=O)Cc3cn(C)c4ccccc34)cccc2C1=O,.,.,.,.,23.0
C[C@@H]1CN([C@@H](C)CO)C(=O)Cc2cc(N(C)C)ccc2O[C@H]1CN(C)Cc1ccc(-c2ccccc2)cc1,6.9,74.0*,.,-7.7,-5.6
O=C(C[C@@H]1C[C@H]2c3cc(NC(=O)NC4CCCC4)ccc3O[C@H]2[C@@H](CO)O1)NCc1cccnc1,-8.1,1.3,.,.,-15.5
CN1C=C/C(=C\c2cc[n+](C)c3ccccc23)c2ccccc21,79.3*,55.6*,-7.3,81.6*,0.1
CCOC(=O)[C@H]1[C@H]2COc3ccc(Br)cc3[C@@H]2N2C(=O)c3cc(OC)c(OC)cc3NC(=O)[C@@]12C,-12.2,7.3,31.4*,2.9,8.4
CN(C)CCCn1cnc2c(c1=N)C(c1ccccc1)c1ccc3ccccc3c1O2 (centres undefined),76.2*,18.0,15.5,32.8,1.6
Cc1ccc2c(c1)C(=O)N1[C@H]3c4cc(Br)ccc4OC[C@@H]3[C@H](c3ccccc3)[C@]1(C)C(=O)N2,-34.0,.,26.7*,-11.8,6.3
CC(=O)c1ccc(NC(=O)C[n+]2ccc(N(C)C)cc2)cc1,2.8,-5.4,0.9,0.8,-1.2
OC[C@@H]1Nc2ccc(C#Cc3cccc(F)c3)cc2[C@@H]2NCC[C@H]12,45.4,?,.,.,14.7
COc1cccc(-c2ccc3c(c2)[C@@H]2[C@@H](CCN2C(=O)C2CCCC2)[C@H](CO)N3)c1,4.2,32.2*,.,.,2.7
C[C@H]1CN([C@@H](C)CO)S(=O)(=O)c2ccc(C#CC3(O)CCCC3)cc2O[C@H]1CN(C)C,5.3,0.2,.,5.5,3.8
O=C(C[C@H]1C[C@H]2c3cc(NC(=O)NC4CCCCC4)ccc3O[C@H]2[C@H](CO)O1)NC1CCCC1,.,.,.,.,-0.8
COc1ccc(-c2ccc3c(c2)[C@@H]2[C@@H](CCN2C(=O)C2CCC2)[C@H](CO)N3C)cc1,29.3,33.0*,.,.,1.1
